These results are taken from ChEMBL document CHEMBL1212932, “Nocapyrones A-D, gamma-pyrones from a Nocardiopsis strain isolated from the marine sponge Halichondria panicea” (2010).

One experiment has as its system Erwinia amylovora. The experiment is described as follows: Antimicrobial activity against Erwinia amylovora DSM 50901. It is filed as functional, organism-based.
Another experiment concerns Mammaliicoccus lentus. The experiment is described as follows: Antimicrobial activity against Staphylococcus lentus DSM 6672. It is filed as functional, organism-based.
The test system of another experiment is Bacillus subtilis. The experiment is described as follows: Antimicrobial activity against Bacillus subtilis DSM 347. It counts as functional, organism-based.
Experiment [1] concerns the target Acetylcholinesterase (Homo sapiens) (UniProt P22303). The experiment is described as follows: Inhibition of acetylcholinesterase by colorimetric assay.
The subject of another experiment is Escherichia coli. The experiment is described as follows: Antimicrobial activity against Escherichia coli K-12 DSM 498. It is filed as functional, organism-based.
Experiment [2] can be described thus: Inhibition of phosphodiesterase 4 by colorimetric assay.
For another experiment, the system named is Cutibacterium acnes. The experiment is described as follows: Antimicrobial activity against Propionibacterium acnes DSM 1897. It counts as functional, organism-based.
Experiment [3] addresses Glycogen synthase kinase-3 beta (Homo sapiens) (UniProt P49841). The experiment is described as follows: Inhibition of GSK3-beta.
Another experiment concerns Xanthomonas campestris. The experiment is described as follows: Antimicrobial activity against Xanthomonas campestris DSM 2405. It is filed as functional, organism-based.
The target in experiment [4] is T1, Tyrosine-protein phosphatase non-receptor type 1 (Homo sapiens) (UniProt P18031).
T1 sequence (whole entry): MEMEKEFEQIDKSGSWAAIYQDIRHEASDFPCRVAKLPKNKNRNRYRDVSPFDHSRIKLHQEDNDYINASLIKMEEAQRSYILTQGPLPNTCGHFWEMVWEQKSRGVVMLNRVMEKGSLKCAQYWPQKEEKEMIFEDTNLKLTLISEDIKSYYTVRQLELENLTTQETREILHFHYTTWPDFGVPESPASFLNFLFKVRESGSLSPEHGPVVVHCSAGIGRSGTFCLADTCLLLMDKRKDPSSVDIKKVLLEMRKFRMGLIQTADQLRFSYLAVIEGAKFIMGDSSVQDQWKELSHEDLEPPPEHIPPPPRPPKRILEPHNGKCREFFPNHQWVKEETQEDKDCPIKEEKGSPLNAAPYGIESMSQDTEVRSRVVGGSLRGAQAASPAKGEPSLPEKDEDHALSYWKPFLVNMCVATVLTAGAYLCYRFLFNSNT
The experiment is described as follows: Inhibition of protein tyrosine phosphatase 1b by colorimetric assay.

Another experiment has as its system Pseudomonas aeruginosa. The experiment is described as follows: Antimicrobial activity against Pseudomonas aeruginosa DSM 50071. It counts as functional, organism-based.
A further experiment relates to Ralstonia solanacearum. The experiment is described as follows: Antimicrobial activity against Ralstonia solanacearum DSM 9544. It is filed as functional, organism-based.
Another experiment deals with Pseudomonas fluorescens. The experiment is described as follows: Antimicrobial activity against Pseudomonas fluorescens NCIMB 10586. It is filed as functional, organism-based.
The target in experiment [5] is Human immunodeficiency virus type 1 reverse transcriptase (Human immunodeficiency virus 1) (UniProt Q72547). The experiment is described as follows: Inhibition of HIV1 reverse transcriptase by ELISA. Background: ELISA stands for enzyme-linked immunosorbent assay.
Experiment [6] deals with Staphylococcus epidermidis. The experiment is described as follows: Antimicrobial activity against Staphylococcus epidermidis DSM 20044. It counts as functional, organism-based.
The test system of the next experiment is Pseudomonas syringae. The experiment is described as follows: Antimicrobial activity against Pseudomonas syringae DSM 50252. It counts as functional, organism-based.
In a further experiment the test system is Candida albicans. The experiment is described as follows: Antimicrobial activity against Candida albicans DSM 6425. It is filed as functional, organism-based.
The subject of a further experiment is NIH3T3. The experiment is described as follows: Cytotoxicity against mouse NIH/3T3 cells at 50 uM. It counts as functional. A digest of the protocol: (§1)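 Cells were treated with compound at 50 µM. The read-out was metabolic activity, and the value is given as the percent reduction in metabolic activity.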
The test system of a further experiment is HepG2. The experiment is described as follows: Cytotoxicity against human HepG2 cells at 50 uM. It is filed as functional. A digest of the protocol: as §1

Each structure is given as a SMILES string. Active and inactive are the calls of the source. No cut-off for these calls is given here.

Sequence of Acetylcholinesterase (Homo sapiens) (P22303 whole entry): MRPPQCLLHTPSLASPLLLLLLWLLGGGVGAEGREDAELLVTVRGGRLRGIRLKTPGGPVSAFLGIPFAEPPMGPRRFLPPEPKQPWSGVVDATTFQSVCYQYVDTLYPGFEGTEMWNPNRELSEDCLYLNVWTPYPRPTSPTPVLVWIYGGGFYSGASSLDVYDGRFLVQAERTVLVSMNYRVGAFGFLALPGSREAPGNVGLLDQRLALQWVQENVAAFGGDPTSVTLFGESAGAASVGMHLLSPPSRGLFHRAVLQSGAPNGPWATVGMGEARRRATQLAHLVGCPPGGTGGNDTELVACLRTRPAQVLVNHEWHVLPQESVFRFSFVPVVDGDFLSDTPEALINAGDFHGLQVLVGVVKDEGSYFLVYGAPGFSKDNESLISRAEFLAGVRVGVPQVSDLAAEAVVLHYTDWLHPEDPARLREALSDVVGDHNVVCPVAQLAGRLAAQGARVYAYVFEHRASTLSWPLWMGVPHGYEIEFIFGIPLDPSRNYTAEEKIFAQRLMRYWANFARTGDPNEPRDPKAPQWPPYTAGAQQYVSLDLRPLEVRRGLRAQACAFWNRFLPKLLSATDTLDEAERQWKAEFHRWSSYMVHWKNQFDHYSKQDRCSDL
Sequence of Glycogen synthase kinase-3 beta (Homo sapiens) (P49841 whole entry, looked up): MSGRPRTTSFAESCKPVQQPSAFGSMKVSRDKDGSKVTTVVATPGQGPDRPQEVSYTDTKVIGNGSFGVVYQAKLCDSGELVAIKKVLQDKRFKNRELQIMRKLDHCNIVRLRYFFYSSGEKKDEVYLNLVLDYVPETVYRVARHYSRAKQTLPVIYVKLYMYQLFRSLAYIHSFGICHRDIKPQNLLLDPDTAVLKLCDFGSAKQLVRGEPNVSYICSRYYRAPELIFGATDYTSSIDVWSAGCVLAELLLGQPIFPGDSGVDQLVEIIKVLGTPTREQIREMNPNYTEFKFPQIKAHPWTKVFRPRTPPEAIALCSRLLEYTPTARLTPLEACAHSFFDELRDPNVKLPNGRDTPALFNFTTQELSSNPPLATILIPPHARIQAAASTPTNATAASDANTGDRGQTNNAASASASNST

Take `COc1oc(CCCCC(C)(C)O)c(C)c(=O)c1C`: the result (with Erwinia amylovora; with Mammaliicoccus lentus; in the experiment on Bacillus subtilis; in experiment [1]; with Escherichia coli; in [2]) was inactive. Moreover, the result (in the experiment on Cutibacterium acnes; in experiment [3]; in the experiment with Xanthomonas campestris; in experiment [4]; in the experiment with Pseudomonas aeruginosa; in the experiment with Ralstonia solanacearum) was inactive. Moreover, the result (with Pseudomonas fluorescens; in experiment [5]; in experiment [6]; with Pseudomonas syringae; in the experiment on Candida albicans) was inactive.
Take `COc1ccc(/C=c2/[nH]c(=O)/c(=C/C(C)C)[nH]c2=O)cc1`: the Activity in the experiment with NIH3T3 worked out at 64%; with HepG2, 44%.
Turning to `COc1oc(CCCCC(C)C)c(C)c(=O)c1C`, the outcome (with Erwinia amylovora; in the experiment with Mammaliicoccus lentus; with Bacillus subtilis; in experiment [1]; in the experiment with Escherichia coli; in [2]) was inactive. Also, the result (in the experiment with Cutibacterium acnes; in [3]; with Xanthomonas campestris; in experiment [4]; with Pseudomonas aeruginosa; in the experiment on Ralstonia solanacearum) was inactive. Moreover, the result (in the experiment with Pseudomonas fluorescens; in [5]; in [6]; in the experiment with Pseudomonas syringae; with Candida albicans) was inactive.
